Source: PubChem BioAssay (SRMLSC)
Lung fibro prol = blocks proliferation of human lung fibroblasts; LL 47 human lung fibroblast viability, ATP luminescence; stronger effect = lower value; viability, % at 10 µM; 85,000 tested, 1.1% active;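 active means viability at or below 50% in the single dose screen; inactive means viability above 50%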;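 further: compound exposure lasted 72 h before the ATP readout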
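Material: Human LL 47 lung fibroblast cells | Input: 1,150 cells/well | Buffer or medium: IMEM plus 15% FBS | Compound dosing: 0.1% DMSO in all compound wells | Times: Overnight cell rest, 72 h compound treatment at 37 °C | Signal: CellTiter-Glo luminescence measuring cellular ATP | Measure: % viability versus median cells-only luminescence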
HUVEC inhibit = inhibitors of human endothelial cell proliferation; HUVEC proliferation, CellTiter-Glo luminescence, 72 h; stronger effect = lower value; viability, % at 10 µM (by protocol); 86,000 tested, 1.1% active;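 active means viability at or below 30%; inactive means viability above 30%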
PTEN del growth = PTEN-deleted cell growth suppression; HCT116 PTEN-null viability, CellTiter-Glo, 60 h; stronger effect = lower value; viability, % at 10 µM; 140,000 tested, 1.2% active;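 active means viability at or below a set limit, 4 SD under the median of all tested compounds, cut at about 3.7% in these data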;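 further: PTEN knockout HCT116 line with beta catenin targeted HCT116 as companion control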
H69AR inhibit = blocks growth of human H69AR lung tumor cells | H69AR lung tumor viability, ATP luminescence, 72 h; stronger effect = lower value | viability, % at 10 µM | 85,000 tested, 6% active | AID 598;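 active means viability at or below 40%; inactive means viability above 40%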;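 further: multidrug resistant small cell line overexpressing MRP-1 efflux transporter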
HCT116 bCat-KO = beta-catenin-lacking colon tumor cell growth suppression | HCT116 beta-catenin knockout viability, CellTiter-Glo, 60 h; stronger effect = lower value | viability, % at 10 µM | 140,000 tested, 1.5% active;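 active means viability at or under a set limit, the compound median less 4 SD, cut at about 6% in these data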
A number is an active result; . = inactive; / = no result shown. Many of the other results were omitted from the sample, so hits are more common in it than they were.

SMILES | Lung fibro prol | HUVEC inhibit | PTEN del growth | H69AR inhibit | HCT116 bCat-KO
Cc1cc(C)n(-c2nc(NCC(C)O)c3c4c(sc3n2)COC(C)(C)C4)n1 (stereo not drawn) | . | . | . | . | .
CN1C(=O)C(O)(CC(=O)c2ccccn2)c2cc(Br)ccc21 (stereo not drawn) | . | . | . | 29 | .
COc1ccccc1-c1cc(C(F)(F)F)nc(S(=O)(=O)CCCC(=O)O)n1 | . | . | . | . | .
O=C(NCC1CCCO1)C1CCN(S(=O)(=O)N2CCCC2)CC1 (stereo not drawn) | / | . | . | . | .
COc1ccc(OCC(=O)NNc2c3ccccc3nc3ccccc23)cc1 | / | / | . | / | .
CCN(CC)c1ccc2c(Cl)c(Br)c(=O)oc2c1 | 34 | . | . | 12 | .
Cc1ccc(S(=O)(=O)NC2OC(=O)C(Cl)=C2Cl)cc1 (stereo not drawn) | . | . | . | 7.0 | .
COc1ccc(Oc2ccc(/C=C/C(=O)c3ccc(O)cc3)cc2[N+](=O)[O-])cc1 | / | / | 1.3 | / | 1.4
O=C(c1nn(Cc2ccccc2)c(=O)c2ccccc12)N1CCN(C/C=C/c2ccccc2)CC1 | . | . | . | 31 | .
CNC(=O)c1ccc(-c2sc3nc(N4CCOCC4)c4c(c3c2N)CC(C)(C)OC4)o1 | . | . | . | . | .
CCC(C)NC(=O)C1c2ccccc2C(=O)N(c2ccc(OC)cc2)C1c1ccc(OC)cc1 (stereo not drawn) | . | . | . | . | .
Cc1cc(Nc2ccc(Cl)cc2)nc(NCc2ccccc2)n1 | / | / | 1.4 | / | 1.1
Cc1ccc(C)c(N2CCN(C(=O)c3ccc(CS(=O)(=O)c4ccccc4C)o3)CC2)c1 | . | . | . | 15.0 | .
Cc1cc(Oc2ccccc2)nc(NCc2ccccc2)n1 | . | . | . | . | .
COc1ccc(-n2c(=O)c3c4c(sc3n3c(C)nnc23)CCCC4)cc1 | . | . | / | . | /
Cc1ccc(C)c(N2CCN(C(=O)COc3cc(=O)n(C)c4ccccc34)CC2)c1 | . | . | . | . | .
Cc1cc(=O)n2nc(-c3ccc(C(F)(F)F)cc3)sc2n1 | . | . | . | . | .
C#CCSc1nnc(-c2ccc(OC)cc2)o1 | . | . | . | 19 | .
Cc1nc2ccc(S(=O)(=O)NC(C(=O)Nc3nc4ccc(Cl)cc4s3)C(C)C)cc2s1 (stereo not drawn) | . | . | . | 30 | .
CC(c1ccco1)N(C(=O)c1ccccc1NS(=O)(=O)c1ccc(Cl)c([N+](=O)[O-])c1)c1ccccn1 (stereo not drawn) | / | / | . | / | .
O=C1C=C(c2cccs2)C[C@H](c2ccccc2)[C@H]1n1nnc([N+](=O)[O-])n1 | / | / | . | / | 4.9
COc1cc2c(N3CCOCC3)cc(O)c(CC(=O)Nc3ccccc3)c2cc1OC | 48 | . | . | . | .
Cc1ccc2c(n1)sc1c(-c3ccc(Br)cc3)c(C#N)c(N)nc12 | / | / | 3.2 | / | .
COc1ccc(C2CC(=O)c3cnc(NC(=O)c4ccccc4)nc3C2)c(OC)c1 (stereo not drawn) | . | . | . | 27 | .
COC(=O)CSc1nc2ccc(NC(=O)CSc3nnnn3Cc3ccccc3)cc2s1 | 31 | . | . | . | .
SMILES | Lung fibro prol | HUVEC inhibit | PTEN del growth | H69AR inhibit | HCT116 bCat-KO
CC(C)(C)C(=O)/C(=C/c1cccc([N+](=O)[O-])c1)n1cncn1 | / | / | 0.5 | / | 0.7
Cc1cc(C)n(-c2nc(SCCN(C)C)c3c4c(sc3n2)COC(C)(C)C4)n1 | / | / | 3.3 | / | 1.9
CC(C)CCNC(=O)C(c1cccnc1)N(Cc1ccccc1)C(=O)Cn1nnc2ccccc21 (stereo not drawn) | . | . | / | . | /
CCOc1cccc(C2c3c(oc4ccccc4c3=O)C(=O)N2c2ccccn2)c1 (stereo not drawn) | . | . | . | . | .
O=C(Nc1cccc(-c2cn3ccccc3n2)c1)c1cc2ccccc2oc1=O | / | / | 1.8 | / | 2.8
CCC1CCCCN1S(=O)(=O)c1ccc(C(=O)Nc2nnc(-c3ccccc3Cl)o2)cc1 (stereo not drawn) | . | . | . | 20 | .
Cc1cccc2cc(CN(Cc3ccccc3)C(=O)c3cccc(F)c3)c(Cl)nc12 | / | / | . | / | .
COC(=O)C(O)(CC(=O)Nc1ccc(Cl)cc1Cl)C(F)(F)F (stereo not drawn) | . | . | . | . | .
CCOc1ccc(S(=O)(=O)N/N=C2/CC(c3ccccc3)Oc3ccccc32)cc1 (stereo not drawn) | / | / | . | / | .
CCc1nnc(NC(=O)CSc2nnc3c(C)cc4c(C)ccc(C)c4n23)s1 | / | / | . | / | .
CCc1ccc(-n2nc3ccc(NC(=O)c4ccc5c(c4)OCO5)cc3n2)cc1 | . | . | . | 20 | .
Oc1ccc(N=Nc2c(O)ccc3ccccc23)cc1 | / | / | . | / | .
